Source: paper PMC8919593 (Journal of neuroscience research, 2021)

Legend:
ERK2 = conditions: read-out: IC50 for ERK2; ref Morris et al., 2013; cited from earlier work
primary mouse microglia [1] = test: Flow cytometric assay of microglial viability; format: cell-based; conditions: 1 μM inhibitor, with or without 1 ng/ml IFNγ, 24 hr; Figure S2
ERK1 = conditions: read-out: IC50 for ERK1; ref Morris et al., 2013; cited from earlier work
primary mouse microglia [2] = test: Microglia-neuron coculture assay of neuronal phagocytosis; format: cell-based; conditions: 1 μM inhibitor, without IFNγ treatment; 24 hr coculture; Figure 5e
primary mouse microglia [3] = test: qRT-PCR of homeostatic and DAM genes in primary microglia; format: cell-based; conditions: dose ranges between 4 and 50 nM, IFNγ-stimulated conditions; Figure S6
Summary of the method: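 Mouse brain microglia were purified by CD11b+ MACS selection, plated on poly-L-lysine and cultured at 37°C. After 24 hr, half the medium was replaced and the ERK1/2 inhibitor added. Cells were preincubated 1 hr, then stimulated with 1 ng/ml IFNγ for 24 hr, matching the NanoString culture conditions. RNA was isolated and checked for concentration and purity by spectrophotometry before qRT-PCR.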

O=C(Nc1ccc2[nH]nc(-c3ccncc3)c2c1)[C@@H]1CCN(CC(=O)N2CCN(c3ccc(-c4ncccn4)cc3)CC2)C1 [SCH772984]
IC50 (ERK2): 1 nM
cell health and viability of microglia (primary mouse microglia [1]): minimally impacted cell health and viability
IC50 (ERK1): 4 nM
microglial phagocytosis of N2a cells (primary mouse microglia [2]): significantly reduced microglial phagocytosis of N2a cells
gene expression of Ptgs2 (pro-inflammatory DAM gene) (primary mouse microglia [3]): inhibited gene expression of Ptgs2
